Screens deposited in PubChem BioAssay by several laboratories.
PERK inh = human PERK inhibition, primary cell-based screen. Q9NZJ5. AID 1416. inhibition, % at 5.6 µM. hit rate 0.17% among 220,000. CHO PERK-DD fusion, SEAP luminescence translation reporter;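 active = inhibition above the mean inhibition of all tested compounds plus 3 SD, set separately per screening campaign, cut at about 2.9% in these data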;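 also: PERK kinase domain activated by AP20187 dimerizer at 100 nM; 0% = DMSO with dimerizer and 100% = rapamycin at 8.4 µM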
Target sequence (Q9NZJ5 whole entry, looked up, the tested form may be a part): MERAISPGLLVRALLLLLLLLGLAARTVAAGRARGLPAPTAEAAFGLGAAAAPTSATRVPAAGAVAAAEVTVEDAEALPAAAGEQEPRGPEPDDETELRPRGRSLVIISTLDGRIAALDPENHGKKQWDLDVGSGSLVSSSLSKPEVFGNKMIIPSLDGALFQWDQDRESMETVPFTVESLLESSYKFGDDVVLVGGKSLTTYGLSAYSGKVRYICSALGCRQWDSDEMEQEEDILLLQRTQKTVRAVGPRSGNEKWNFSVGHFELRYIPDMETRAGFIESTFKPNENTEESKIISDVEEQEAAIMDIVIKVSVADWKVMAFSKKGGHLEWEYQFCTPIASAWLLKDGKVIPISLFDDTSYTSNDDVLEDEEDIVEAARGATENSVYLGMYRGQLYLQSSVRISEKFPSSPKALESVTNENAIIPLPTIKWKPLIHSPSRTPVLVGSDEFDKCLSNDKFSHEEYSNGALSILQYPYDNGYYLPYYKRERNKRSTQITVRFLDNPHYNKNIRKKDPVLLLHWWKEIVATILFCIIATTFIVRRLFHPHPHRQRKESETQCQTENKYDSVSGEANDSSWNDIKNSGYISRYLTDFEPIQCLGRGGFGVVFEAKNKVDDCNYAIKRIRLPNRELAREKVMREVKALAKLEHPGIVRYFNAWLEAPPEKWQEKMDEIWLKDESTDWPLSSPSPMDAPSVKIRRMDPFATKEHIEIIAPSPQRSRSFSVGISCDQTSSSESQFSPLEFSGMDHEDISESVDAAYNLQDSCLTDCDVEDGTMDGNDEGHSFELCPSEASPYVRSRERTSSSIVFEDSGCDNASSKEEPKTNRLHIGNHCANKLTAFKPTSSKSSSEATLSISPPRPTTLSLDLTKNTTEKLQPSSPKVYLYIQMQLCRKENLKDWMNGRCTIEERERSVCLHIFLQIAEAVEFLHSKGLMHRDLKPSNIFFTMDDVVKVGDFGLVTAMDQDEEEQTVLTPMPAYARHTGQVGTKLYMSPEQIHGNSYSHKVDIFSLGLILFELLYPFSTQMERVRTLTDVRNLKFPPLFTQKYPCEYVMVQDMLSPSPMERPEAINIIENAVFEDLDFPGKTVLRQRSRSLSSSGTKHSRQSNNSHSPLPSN
Insulin prom up = MIN6 insulin promoter up-regulation. MIN6 insulin promoter-GFP reporter, high-content imaging; active compounds read high. z-score at 5 µM. hit rate 0.3% among 190,000. AID 1625;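 active = z-score above 3 at 5 µM with at least 500 cells counted in the well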
Autophagy mod = modulators of autophagy | MEF GFP-LC3 puncta imaging; test concentration mostly 10 µM | calls only at 10 µM (by protocol) | hit rate 0.98% among 190,000 | AID 463193;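 active = percentage of spot-positive cells more than 3 SD above its plate mean, without a fluorescence outlier flag or 80% toxicity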;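 also: spot-positive cell cutoff set from DMSO-treated cells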
Insulin prom inh = TRM-6 insulin promoter activity inhibition. TRM-6 cells (human fetal islet line), insulin promoter-eGFP reporter, imaging; reporter expression induced with tamoxifen. inhibition, % at 2 µM. hit rate 0.9% among 130,000;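 active = inhibition above the mean plus 3 SD, with well images judged a real hit on visual review, cut at about 60% in these data, passing the limit was not always enough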
Dynein transport = blocks dynein driven cargo transport along microtubules. 3617.4 mouse cells, GR-EGFP nuclear translocation imaging; test concentration mostly 20 µM; stimulated with dexamethasone, 1 µM; active compounds read low. z-score, hits read low. hit rate 0.47% among 220,000;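 active = plate z-score of nuclear minus cytoplasmic receptor signal below a set negative limit, without overly bright fluorescence or cell loss, cut at about -3.5 in these data, passing the limit was not always enough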;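 also: z-score of nuclear minus cytoplasmic ring GR-EGFP intensity difference per well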
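Buffer or medium: tet-free medium with charcoal-stripped serum / Also added: dexamethasone agonist, 1.0 µM final, for 30 min / Timing: induction 48 h, compound 1 h, agonist 30 min / Measured by: high-content fluorescence imaging after fixation / Read-out: nuclear-to-cytoplasmic GR-EGFP distribution per well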
Starred values were filed as active, the others as inactive; i = inactive; ? = inconclusive; . = no result given; + = active, no number. An excerpt weighted towards active compounds, which were near 2.1% of everything screened.

SMILES | PERK inh | Insulin prom up | Autophagy mod | Insulin prom inh | Dynein transport
CC1=Nc2ccccc2/C1=C/c1sc(=S)n(-c2cccc(C(=O)O)c2)c1O | 0.0 | 3.2* | i | . | 0.406
O=c1oc2c(CN3CCCCC3)c(O)ccc2cc1-c1nc2ccccc2[nH]1 | . | 3.57* | . | . | .
Cc1n[nH]c(=O)nc1Nc1ccc(O)cc1 | 0.1 | 0.96 | i | -5.6 | 0.351
CCOC(=O)N1CCN(S(=O)(=O)c2ccc(C(=O)NNc3nc4c(C)cccc4s3)cc2)CC1 | -0.4 | -2.27 | i | -66.7 | -0.678
CCN(CC)S(=O)(=O)c1ccc(OCC(=O)NC2CCS(=O)(=O)C2)c([N+](=O)[O-])c1 (stereo not given) | -0.2 | 0.22 | i | . | 0.536
O=C1CN(C(=O)COC(=O)CNS(=O)(=O)/C=C/c2ccccc2)c2ccccc2N1 | 0.2 | 0.08 | i | . | 1.17
O=C(O)c1c(-c2ccccc2)c2oc3ccccc3c2[nH]c1=O | 1.3 | -0.01 | i | . | -0.704
C=CCn1c(=NC(=O)c2ccc(S(=O)(=O)N3CCc4ccccc4C3)cc2)sc2cc(S(N)(=O)=O)ccc21 | -0.7 | -0.39 | i | 36.7 | 1.48
O=C(CSc1nnc2c3ccccc3c3ccccc3c2n1)Nc1ccccc1 | 1.2 | -0.67 | + | . | -0.799
COc1ccc(NC(=S)N(CCCN2CCCC2)Cc2cccn2Cc2ccc(Cl)cc2)cc1Cl | 0.4 | -3.83 | + | . | 0.544
CCCOc1ccc(-c2nn(-c3ccccc3)cc2/C=C2\SC(=S)N(C3CCS(=O)(=O)C3)C2=O)cc1 (stereo not given) | -0.2 | 4.83* | i | 24.3 | -0.634
N#C/C(=C\c1ccco1)c1nc2ccccc2s1 | 0.7 | -0.21 | i | . | -0.352
CC(=O)c1ccc(NC(=S)N2C(C)CCCC2C)cc1 (stereo not given) | 1.2 | 0.2 | i | -17.2 | -0.585
O=C1Nc2ccccc2Oc2cc([N+](=O)[O-])cc(Oc3ccccc3)c21 | 0.2 | 2.8 | + | -182.8 | 1.79
Cc1cnc(C)c(N2CCN(Cc3nc(-c4ccccc4)no3)CC2)n1 | 0.7 | . | i | . | 0.311
O=C(/C=C/c1cccs1)c1cc(Br)ccc1OC(=O)N1CCOCC1 | -1.1 | -1.48 | i | -35.7 | -4.91*
CC(C)C(=O)c1cc2c(cc1NC(=O)c1cccs1)OCCO2 | 0.8 | . | i | 71.4* | 0.47
CCCn1c(CN(C)Cc2ccccc2)nc2c1c(=O)n(C)c(=O)n2C | -0.1 | -1.5 | i | 0.0 | -0.039
COc1ccc(C(CNc2ccc(S(=O)(=O)N3CCCC3)cc2[N+](=O)[O-])N2CCCC2)cc1 (stereo not given) | -1.2 | -0.3 | + | -15.4 | 2.61
Cc1ccc(Nc2nc(Oc3ccc(=O)[nH]n3)nc(N(C)C)n2)cc1 | 0.2 | -0.26 | + | ? | -0.862
CO/N=C\CC(=O)Nc1ccc(Oc2ccccc2)cc1 | 0.4 | 0.22 | i | . | -1.09
CC1(C(=O)Nc2ccccc2)Cc2ccccc2C(=O)O1 (stereo not given) | 0.0 | 0.01 | + | . | -1.11
CC(=O)NC1=NN(C(C)=O)C(c2ccc(F)cc2)S1 (stereo not given) | 0.3 | -0.09 | i | 83.3* | 0.351
CCOC(=O)C(C)Sc1nc(=O)n2cccc(C)c2n1 (stereo not given) | 0.2 | -0.34 | i | . | 1.27
COC(=O)c1ccc(C(=O)OC)c(NC(=O)CSCC(=O)O)c1 | 3.1* | . | . | . | 2.5
SMILES | PERK inh | Insulin prom up | Autophagy mod | Insulin prom inh | Dynein transport
CC1C/C(=C/c2ccccn2)C(=O)/C(=C/c2ccccn2)C1 (stereo not given) | 0.1 | -2.59 | i | ? | -5.77*
Cc1cc(C(=O)Nc2ncn[nH]2)ccc1[N+](=O)[O-] | 0.7 | 0.1 | i | 26.1 | 0.361
Clc1cccc2sc(-c3nnc(-c4ccccc4)o3)c(Cl)c12 | 1.7 | . | i | 73.0 | 1.44
CCOC(=O)N1CCN(CC(=O)Nc2c(C(=O)OC)[nH]c3cccc(Cl)c23)CC1 | -0.1 | 0.12 | i | . | 0.369
CC(C)N(C(=O)/C=C/c1cccc([N+](=O)[O-])c1)C(C)C | 3.6* | 0.81 | i | . | -0.956
CCCCn1c(=O)c(CCC(=O)OCC(=O)Nc2ccc(F)c(Cl)c2)nc2ccccc21 | 0.2 | 0.5 | i | 14.3 | -0.631
CCCCn1c(C)nc2c(=O)n(C)c(=O)[nH]c21 | -0.1 | -0.07 | i | 72.7* | -0.591
CC(C)C(=O)c1cc2c(cc1NC(=O)c1ccccc1)OCCO2 | -1.0 | . | i | 88.6* | 1.46
O=C(Cc1c2ccccc2nc2ccccc12)c1ccccc1 | -0.5 | 0.04 | i | 61.1* | -0.363
COc1cc(CNCc2cccnc2)ccc1OCc1ccccc1 | -0.6 | 1.79 | + | -54.5 | 0.163
CCN(C(=O)c1cn(C)c(=O)c2cc(OC)c(OC)cc12)c1ccccc1C | -0.6 | 0.06 | i | 81.0* | -0.492
CCc1nnc(NC(=O)CSc2nnc(Cc3cc(=O)[nH]c(=O)[nH]3)n2-c2ccc(OC)cc2)s1 | 0.5 | 0.24 | i | 77.8* | 0.65
NC(=O)c1ccsc1NC(=O)COC(=O)Cc1ccsc1 | 0.5 | 0.07 | i | 13.2 | -0.264
Cc1cc(C(=O)N2CCN(Cc3ccc4c(c3)OCO4)CC2)cs1 | -0.4 | 0.16 | i | -11.5 | -0.266
CC(=O)Nc1ccccc1C(=O)C(=O)Nc1ccc(C(=O)N2CCOCC2)cc1 | 0.5 | 0.36 | i | 3.7 | 0.238
c1ccc(CN2CCN(c3nc(N4CCOCC4)c4ccccc4n3)CC2)cc1 | -0.3 | . | + | 13.3 | 0.18
c1ccc(COc2ccc(OCCCCN3CCCCC3)cc2)cc1 | -0.8 | -1.91 | + | . | 5.63
O=C(NC1CCCC1)c1ccc2nc[nH]c2c1 | 0.9 | -0.22 | i | -3.5 | -0.613
Cc1ccc(S(=O)(=O)NCCC(=O)NC2CCCC2)cc1 | 0.3 | 0.18 | + | . | 1.29
O=C(Nc1ccc(Cl)c(Cl)c1)OCCNC(=O)c1cccc(Cl)c1 | 1.5 | . | i | -64.3 | -0.479
CCCC/C(O)=C1\C(=O)CC(C)(C)CC1=NCCCCCC(=O)O | -0.3 | 0.8 | i | -22.2 | 1.46
COC(=O)C1(Cc2ccc(O)cc2)OC(=O)C(O)=C1c1ccc(O)cc1 (stereo not given) | . | 0.29 | . | . | -0.377
CCOC(=O)C1CCCN(C(=O)c2cn(C)c3ccc(S(=O)(=O)N(C)C)cc3c2=O)C1 (stereo not given) | 1.9 | -1.21 | + | . | -0.354
Cc1cc(C)cc(Nc2nc3c([nH]2)c(=O)n(C)c(=O)n3C)c1 | 0.3 | 0.72 | i | 57.9 | -0.0843
CC(=O)NCCCNS(=O)(=O)c1ccc(C)cc1 | 1.5 | -0.45 | i | . | -0.226
O=C(O)c1ccc(-c2ncc[nH]2)cc1 | 1.0 | 0.31 | i | 80.0* | 1.89
O=C(NC(=S)Nc1ccc2oc(=O)ccc2c1)c1ccccc1F | 3.7* | -0.36 | . | . | -0.669
COc1cc(CC(=O)Nc2cccc(SC)c2)cc(OC)c1OC | 0.5 | -1.35 | i | 75.0* | -0.44
